Experimental findings from publication PMC4066874 (Immunity, 2014) are described below.

Data set [1] has as its system primary naïve CD4+ T cells under Th17 cell-polarizing conditions. Briefly: cell proliferation of naïve CD4+ T cells under Th17 cell-polarizing conditions. Particulars: not RORγt-dependent.
Data set [2] concerns IL-17 production in Th17 cell cultures. The data set can be described thus: IL-17 production during Th17 cell differentiation in vitro. The format is cell-based, mouse. Particulars: for effect on IL-17 production in Th17 cell cultures: Digoxin at 10 μM, TMP778 over a much broader dose range; for concentration at which the inhibitory effect on IL-17 production was lost: Th17 cell-polarizing conditions.

In data set [3] the test system is experimental autoimmune encephalomyelitis (EAE).
Data set [4] relates to RORγt occupancy at genomic binding sites. The data set can be described thus: ChIP-seq for RORγt in Th17 cells treated with compound. The format is cell-based, mouse. The settings on record: for RORγt sites with decreased (lower) ChIP signal: 2.5 μM TMP778, 10 μM TMP920, 96 h. The method, boiled down: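 Naive CD4+CD62Lhigh CD25− T cells (MACS then FACS sorted) were activated on plate-bound anti-CD3 and anti-CD28 (2 μg/ml each) with IL-6 (20 ng/ml) and TGF-β1 (1 ng/ml), plus IL-23 (10 ng/ml) from 48 h. Test compound (2.5 or 10 μM) or DMSO was present for 96 h. ChIP used anti-RORγt (AFKJS-9), with isotype IgG and RORγt-deficient cells as controls. Sequencing was single-end 36 bp.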

For the next data set, the system named is GATA3 protein. The data set can be described thus: GATA3 protein expression in Th17 cells. The format is cell-based, mouse. The settings on record: Th17 cells treated with compound.
The next data set addresses T1, RORγ (Homo sapiens, UniProt P51449).
T1 sequence (P51449 1-518): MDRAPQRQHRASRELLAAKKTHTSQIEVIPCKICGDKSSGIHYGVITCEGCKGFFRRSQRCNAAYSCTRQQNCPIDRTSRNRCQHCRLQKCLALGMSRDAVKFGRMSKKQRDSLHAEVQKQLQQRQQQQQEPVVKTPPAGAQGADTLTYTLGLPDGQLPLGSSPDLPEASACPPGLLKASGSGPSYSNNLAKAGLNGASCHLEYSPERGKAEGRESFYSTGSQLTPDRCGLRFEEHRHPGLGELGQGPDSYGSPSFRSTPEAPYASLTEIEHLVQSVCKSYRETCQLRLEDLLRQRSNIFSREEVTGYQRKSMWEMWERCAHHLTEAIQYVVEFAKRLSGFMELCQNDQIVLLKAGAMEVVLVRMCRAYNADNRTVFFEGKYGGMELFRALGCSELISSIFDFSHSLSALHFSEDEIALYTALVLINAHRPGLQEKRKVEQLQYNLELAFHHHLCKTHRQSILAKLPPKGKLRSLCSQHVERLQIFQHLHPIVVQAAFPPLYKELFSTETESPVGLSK
Briefly: cell-based nuclear receptor reporter.

In the next data set the target is T2, RORβ (Homo sapiens, UniProt Q92753).
T2 sequence (Q92753 1-470): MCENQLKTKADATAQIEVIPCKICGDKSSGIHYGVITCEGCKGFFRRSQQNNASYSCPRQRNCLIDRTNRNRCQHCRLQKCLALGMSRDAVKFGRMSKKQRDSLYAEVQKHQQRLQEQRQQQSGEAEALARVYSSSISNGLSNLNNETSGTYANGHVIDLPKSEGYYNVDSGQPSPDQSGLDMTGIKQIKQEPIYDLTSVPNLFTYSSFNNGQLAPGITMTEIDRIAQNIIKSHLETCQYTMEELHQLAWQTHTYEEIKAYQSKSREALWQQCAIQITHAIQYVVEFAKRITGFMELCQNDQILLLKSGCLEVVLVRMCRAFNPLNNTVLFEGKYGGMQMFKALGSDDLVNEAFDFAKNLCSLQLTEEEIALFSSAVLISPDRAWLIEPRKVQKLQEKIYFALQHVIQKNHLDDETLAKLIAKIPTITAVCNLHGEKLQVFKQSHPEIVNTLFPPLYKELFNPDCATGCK
The data set can be described thus: cell-based nuclear receptor reporter.

For the next data set, the target named is T3, RORα (Homo sapiens, UniProt P35398).
T3 sequence (P35398 1-523): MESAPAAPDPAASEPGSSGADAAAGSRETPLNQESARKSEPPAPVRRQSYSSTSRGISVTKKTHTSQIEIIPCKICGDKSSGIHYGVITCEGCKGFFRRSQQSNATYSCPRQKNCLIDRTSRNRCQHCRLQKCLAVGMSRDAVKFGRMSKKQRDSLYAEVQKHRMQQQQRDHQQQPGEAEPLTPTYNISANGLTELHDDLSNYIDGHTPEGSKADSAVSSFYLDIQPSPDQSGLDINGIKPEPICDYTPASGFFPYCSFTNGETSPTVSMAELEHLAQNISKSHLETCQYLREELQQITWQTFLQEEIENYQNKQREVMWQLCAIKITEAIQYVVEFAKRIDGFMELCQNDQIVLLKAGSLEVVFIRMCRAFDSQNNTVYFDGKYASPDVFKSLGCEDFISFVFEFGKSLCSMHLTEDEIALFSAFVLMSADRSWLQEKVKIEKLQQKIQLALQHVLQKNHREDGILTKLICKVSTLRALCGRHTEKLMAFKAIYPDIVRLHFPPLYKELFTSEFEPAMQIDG
The data set can be described thus: cell-based nuclear receptor reporter.

Data set [5] deals with T4, RORγt ligand-binding domain (Homo sapiens, UniProt P51449).
T4 sequence (P51449 263-518 limits assumed): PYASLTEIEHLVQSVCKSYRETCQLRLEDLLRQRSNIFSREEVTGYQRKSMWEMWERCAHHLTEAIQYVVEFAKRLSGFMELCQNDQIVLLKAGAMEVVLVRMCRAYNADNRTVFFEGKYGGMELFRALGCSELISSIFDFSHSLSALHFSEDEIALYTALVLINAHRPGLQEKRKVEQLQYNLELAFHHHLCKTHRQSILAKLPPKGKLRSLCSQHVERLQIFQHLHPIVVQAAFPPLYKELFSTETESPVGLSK
Briefly: FRET assay, RORγt ligand-binding domain and cofactor peptide SRC1. The format is biochemical. Particulars: read-out: IC50, inhibition of RORγt binding to the SRC1 peptide in the FRET assay.

Data set [6] concerns the target 22 other nuclear receptors. The data set can be described thus: luciferase assays for 22 other nuclear receptors. The format is cell-based. Particulars: read-out: IC50 in luciferase assays for 22 other nuclear receptors.
In data set [7] the test system is primary naïve CD4+ T cells under Th17 cell-polarizing conditions.
The test system of data set [8] is CCR6- memory human T cells. The data set can be described thus: transcription in human CCR6- memory T cells. The format is cell-based.
The test system of data set [9] is IL-17 production in CD4+ T cells. Briefly: IL-17 production from differentiated Th17 cells. In kind it is cell-based, mouse. The settings on record: WT CD4+ T cells, MOG35-55 plus IL-23, 4 days. Summed up:
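Female C57BL/6 mice (8–12 wk) were immunized s.c. in the flanks with MOG35-55 (100 μg/mouse) in CFA containing M. tuberculosis H37Ra extract. Draining LN cells were restimulated with MOG35-55 and IL-23 plus test compound or DMSO for 4 days. They were then given a 4 h PMA/ionomycin/GolgiStop restimulation, fixed and permeabilized, and stained intracellularly for IL-17 and IFNγ in CD4+ cells. Values are mean ± SD.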

Like-named read-outs stand apart in the source and are kept apart here. Bounds are passed on as bounds.

As usually defined, the IC50 is the midpoint of a concentration-inhibition curve.

With `C[C@H]1O[C@@H](O[C@H]2[C@@H](O)C[C@H](O[C@H]3[C@@H](O)C[C@H](O[C@H]4CC[C@@]5(C)[C@H](CC[C@@H]6[C@@H]5C[C@@H](O)[C@]5(C)[C@@H](C7=CC(=O)OC7)CC[C@]65O)C4)O[C@@H]3C)O[C@@H]2C)C[C@H](O)[C@@H]1O` [Digoxin, reference compound], in [1], the “concentration at which toxic effects on cell growth start” value (from here on “concentration at which toxic effects”) is greater than 10 µM. In data set [2], the “effect on IL-17 production in Th17 cell cultures” value is reported as “specifically inhibited IL-17 production” and the “concentration at which the inhibitory effect on IL-17 production was lost” value is less than 2.5 µM. The “dose that caused mouse death” value in [3] (per injection, subcutaneous twice daily) was greater than 100 µg. Moreover, the “effect on RORγt binding” value in data set [4] (10 μM Digoxin, 96 h) was “intermediate”.

On to `CCS(=O)(=O)c1ccc(CC(=O)Nc2cc(Cl)c(-c3ccccc3OC(F)(F)F)c(Cl)c2)cc1` [GSK805], for which, in data set [2] (GSK805 at 0.5 μM, 4 days), the “inhibition of IL-17 production during Th17 cell differentiation” value is “comparable inhibition of IL-17 production as TMP778 at 2.5 μM”. In addition, in data set [3] (oral, 10 mg/kg daily from day 0), the “effect on severity of EAE” value is recorded as “efficiently ameliorate the severity of EAE”. Also, the “Th17 cell responses in the CNS” value in data set [3] (oral, 30 mg/kg, day 14) was “strongly inhibits Th17 cell responses”. In addition, the GATA3 protein expression result with GATA3 protein is on record as “increased GATA3 protein expression”.

`Cc1ccc([C@@H](NC(=O)Cc2ccc3oc([C@@H](O)c4c(C)noc4C)cc3c2)c2ccccc2)c(C)c1` [TMP778]: the IC50 at RORγ (read-out: IC50 for luciferase activity in RORγ assays) is 0.017 µM; on RORβ (read-out: IC50 for RORβ, luciferase reporter) it was 1.39 µM; on RORα (read-out: IC50 for RORα, luciferase reporter) it was 1.24 µM; in data set [5] it was 0.005 µM; in data set [6], greater than 10 µM. Also, the “IC50 fold higher for RORβ than in RORγ assays” value against RORβ is listed as “roughly 100 fold”. Besides, the “effect on IL-17 production in Th17 cell cultures” value in [2] is “efficiently decreased IL-17 production”. At RORα, the “IC50 fold higher for RORα than in RORγ assays” value is “roughly 100 fold”. Also, the “percentage of IL-17+ T cells in the CNS” value in data set [3] (subcutaneous twice daily, day 21 after EAE induction) was “most strongly reduced the percentage of IL-17^+ T cells in the CNS”. Also, the “new RORγt binding sites” value in [4] (2.5 μM TMP778) is 179. Besides, the “new RORγt binding sites as share of peaks observed with compound” value in [4] (2.5 μM TMP778) was 8.2 % of peaks. In addition, the “RORγt sites with decreased (lower) ChIP signal” value in data set [4] is recorded as 55 % of sites. The “concentration at which toxic effects” value in [7] was greater than 2.5 µM. Also, in [8], the “effect on transcription in population depleted for Th17 cells” value is recorded as “no differentially expressed genes with a fold cutoff over 1.5”. In addition, the “inhibition of IL-17 production from differentiated Th17 cells” value in data set [9] is “the most potent inhibition”. In the data set with GATA3 protein, the GATA3 protein expression entry is on record as “increased expression of GATA3 protein”.

As to `Cc1ccc(C(NC(=O)Cc2ccc(OCc3c(C)noc3C)cc2)c2ccccc2)c(C)c1` (stereo not shown) [TMP920], the IC50 at RORγ (read-out: IC50 in RORγ assays) was 1.1 µM; in data set [5], 0.03 µM; in data set [6], greater than 10 µM. Further, in data set [2], the “concentration at which the inhibitory effect on IL-17 production was lost” value was less than 2.5 µM. The “RORγt sites with decreased (lower) ChIP signal” value in data set [4] was 77 % of sites. Also, the “concentration at which toxic effects” value in data set [7] is greater than 10 µM.
